Measured values from ChEMBL document CHEMBL1817581, “Synthesis, antibacterial evaluation and QSAR studies of 7-[4-(5-aryl-1,3,4-oxadiazole-2-yl)piperazinyl] quinolone derivatives” (2011).

What was measured:
Escherichia coli = assay: Antibacterial activity against Escherichia coli MTCC 739 after 24 hrs by NCCLS M7-A6 serial dilution method; assay type: functional
Outline: (§1)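 Two-fold tube dilution in culture medium; compounds dissolved in DMSO and diluted to final concentrations starting from 10 μg/ml until MIC reached. Incubated 24 h at 30 °C. MIC taken as the lowest concentration completely inhibiting growth, reported as pMIC (negative log of molar MIC). Medium plus DMSO was the negative control, ciprofloxacin the positive control. Run in triplicate.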

Staphylococcus aureus = assay: Antibacterial activity against Staphylococcus aureus subsp. aureus MTCC 1430 after 24 hrs by NCCLS M7-A6 serial dilution method; assay type: functional; outline: as §1
Bacillus subtilis = assay: Antibacterial activity against Bacillus subtilis MTCC 2423 after 24 hrs by NCCLS M7-A6 serial dilution method; parameters: unit not given here

Row | Compound | -logMIC (Escherichia coli) | -logMIC (Staphylococcus aureus) | -logMIC (Bacillus subtilis)
1 | COc1ccc(-c2nnc(N3CCN(c4cc5c(cc4F)c(=O)c(C(=O)O)cn5C4CC4)CC3)o2)cc1 | 3.2 | 3.12 | 3.09
2 | COc1c(N2CCN(c3nnc(-c4cccc([N+](=O)[O-])c4)o3)C(C)C2)c(F)cc2c(=O)c(C(=O)O)cn(C3CC3)c12 (stereo unspecified) | 3.55 | 3.25 | 3.55
3 | CCn1cc(C(=O)O)c(=O)c2cc(F)c(N3CCN(c4nnc(-c5ccccc5Cl)o4)CC3)cc21 | 3.6 | 3.21 | 3.21
4 | O=C(O)c1cn(C2CC2)c2cc(N3CCN(c4nnc(-c5ccccc5)o4)CC3)c(F)cc2c1=O | 3.22 | 3.26 | 3.87
5 | COc1c(N2CCN(c3nnc(-c4ccccc4)o3)C(C)C2)c(F)cc2c(=O)c(C(=O)O)cn(C3CC3)c12 (stereo unspecified) | 2.94 | 3.62 | 3.54
6 | COc1c(N2CCN(c3nnc(-c4ccc([N+](=O)[O-])c([N+](=O)[O-])c4)o3)C(C)C2)c(F)cc2c(=O)c(C(=O)O)cn(C3CC3)c12 (stereo unspecified) | 3.66 | 2.64 | 2.96
7 | COc1c(N2CCN(c3nnc(-c4ccc([N+](=O)[O-])cc4)o3)C(C)C2)c(F)cc2c(=O)c(C(=O)O)cn(C3CC3)c12 (stereo unspecified) | 3.24 | 3.61 | 3.11
8 | CCn1cc(C(=O)O)c(=O)c2cc(F)c(N3CCN(c4nnc(-c5ccc(OC)cc5)o4)CC3)cc21 | 3.5 | 3.2 | 3.2
9 | O=C(O)c1cn(C2CC2)c2cc(N3CCN(c4nnc(-c5cccc([N+](=O)[O-])c5)o4)CC3)c(F)cc2c1=O | 2.17 | 2.24 | 2.28
10 | O=C(O)c1cn(C2CC2)c2cc(N3CCN(c4nnc(-c5ccc([N+](=O)[O-])cc5)o4)CC3)c(F)cc2c1=O | 2.32 | 2.63 | 2.32
11 | O=C(O)c1cn(C2CC2)c2cc(N3CCN(c4nnc(-c5ccccc5Cl)o4)CC3)c(F)cc2c1=O | 2.43 | 2.43 | 2.38
12 | CCn1cc(C(=O)O)c(=O)c2cc(F)c(N3CCN(c4nnc(-c5ccc([N+](=O)[O-])cc5)o4)CC3)cc21 | 3.24 | 3.63 | 3.63
13 | COc1ccc(-c2nnc(N3CCN(c4c(F)cc5c(=O)c(C(=O)O)cn(C6CC6)c5c4OC)CC3C)o2)cc1OC (stereo unspecified) | 3.27 | 3.36 | 3.27
14 | O=C(O)c1cn(C2CC2)c2cc(N3CCN(c4nnc(-c5ccc([N+](=O)[O-])c([N+](=O)[O-])c5)o4)CC3)c(F)cc2c1=O | 3.65 | 2.95 | 3.25
15 | CCn1cc(C(=O)O)c(=O)c2cc(F)c(N3CCN(c4nnc(-c5ccc([N+](=O)[O-])c([N+](=O)[O-])c5)o4)CC3)cc21 | 3.63 | 3.24 | 3.87
16 | COc1ccc(-c2nnc(N3CCN(c4c(F)cc5c(=O)c(C(=O)O)cn(C6CC6)c5c4OC)CC3C)o2)cc1 (stereo unspecified) | 3.07 | 3.17 | 3.09
17 | O=C(O)c1cn(C2CC2)c2cc(N3CCNCC3)c(F)cc2c1=O [CIPROFLOXACIN] | 3.52 | 3.16 | 3.16
18 | CCn1cc(C(=O)O)c(=O)c2cc(F)c(N3CCN(c4nnc(-c5ccc(OC)c(OC)c5)o4)CC3)cc21 | 2.68 | 2.43 | 2.43
19 | COc1c(N2CCN(c3nnc(-c4ccccc4Cl)o3)C(C)C2)c(F)cc2c(=O)c(C(=O)O)cn(C3CC3)c12 (stereo unspecified) | 3.17 | 3.24 | 3.24
20 | COc1ccc(-c2nnc(N3CCN(c4cc5c(cc4F)c(=O)c(C(=O)O)cn5C4CC4)CC3)o2)cc1OC | 2.67 | 2.91 | 2.67
21 | CCn1cc(C(=O)O)c(=O)c2cc(F)c(N3CCN(c4nnc(-c5cccc([N+](=O)[O-])c5)o4)CC3)cc21 | 2.69 | 2.84 | 2.84
22 | CCn1cc(C(=O)O)c(=O)c2cc(F)c(N3CCN(c4nnc(-c5ccccc5)o4)CC3)cc21 | 2.65 | 2.58 | 2.58
